Calls of active or inactive are those of the source. The calls are words filed in the database; no cut-off is given here.
Legend:
[1] = test system: Enterovirus A71; assay: Antiviral activity against Enterovirus 71 infected in RD cells assessed as reduction in virus-induced cytopathic effect incubated for 2 to 3 days; format: functional, cell-based
In short: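 RD cells seeded at 20 000/well in MEM with 2% FCS and infected with EV71. Three 8-step 1:5 dilution series from 100 μM. Incubated 2-3 days until maximal CPE, then scored for CPE reduction. EC50 is the median of three dose-response curves.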

[2] = Inhibition of full length recombinant His6-tagged PI4K3beta (unknown origin) expressed in Sf9 insect cells using PI : PS as substrate in presence of [gamma-33P]-ATP by scintillation counting method; set-up: species or system Homo sapiens
[3] = Cytotoxicity against human RD cells after 2 to 3 days by MTS method; format: cell-based
In short: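 Uninfected RD cells, 20 000/well in 2% FCS medium, run in parallel with the antiviral assay. Three 8-step 1:5 dilution series from 100 μM, 2-3 days. Read-out by 5% MTS, 1.5 h at 37 °C, absorbance 498 nm, as % of untreated controls. CC50 is the 50% metabolic activity point, median of 3 curves.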

[4] = Cytotoxicity against human RD cells assessed as change in cell morphology by microscopic method; format: cell-based
In short: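 Uninfected, compound-treated RD cells were inspected by microscope. CC50 was taken from microscopically detectable alteration of cell morphology.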

[5] = Selectivity index, ratio of CC50 for human RD cells to EC50 for Enterovirus 71; format: toxicity; settings: read-out: Ratio CC50/EC50
In short: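 SI is CC50/EC50. CC50 is from the MTS assay on uninfected RD cells and EC50 from the EV71 CPE-reduction assay, both medians of three dose-response curves run in parallel.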

[6] = (§1) Inhibition of full length recombinant His6-tagged PI4K3alpha (unknown origin) expressed in Sf9 insect cells assessed as residual activity at 100 uM using PI : PS as substrate in presence of [gamma-33P]-ATP by scintillation counting method relative to control; settings: Homo sapiens
[7] = test system: Cystic fibrosis transmembrane conductance regulator (Homo sapiens), P13569 [F508del]; assay: Potentiator activity at CFTR F508 deletion mutant (unknown origin) expressed in HEK293 cells assessed as increase in aninon permeability at 10 uM […] by YFP probe based imaging method; format: cell-based
[8] = target: PI3-kinase p110-alpha/p85-alpha (Homo sapiens) (UniProt P27986+P42336); assay: as §1, with “recombinant human N-terminal” for “recombinant”, “PI3Kalpha (1 to 1068 residues)/full length human N-terminal myc-tagged P85alpha (1 to 724 residues)” for “PI4K3alpha (unknown origin)”
[9] = test system: enterovirus D68; assay: Antiviral activity against Enterovirus 68 after 2 to 3 days; format: functional
[10] = test system: Echovirus E11; assay: Antiviral activity against Echovirus 11 after 2 to 3 days; format: functional; settings: Enterovirus B
[11] = test system: Cystic fibrosis transmembrane conductance regulator (Homo sapiens), P13569 [F508del]; assay: Corrector activity at CFTR F508 deletion mutant (unknown origin) expressed in HEK293 cells assessed as increase in steady-state level of F508 deletion mutant at plasma membrane at 10 uM preincubated for 24 hrs followed by compound washout by pHTomato dye based fluorescence imaging method; format: cell-based
In short: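 HEK293 cells were transiently transfected (Lipofectamine 2000) with F508del-CFTR-pHTomato plus co-expressed soluble eGFP, then kept 24 h at 37 °C. Next, 24 h at 30 °C with 10 μM drug. Imaging in pH 7.4 HEPES buffer, then extracellular pH shifted to ~6.5 (MES) and ~8.8 (Tris). The eGFP-normalized fluorescence rise (ΔF) estimates membrane CFTR.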

[12] = Selectivity index, ratio of CC50 for human RD cells assessed as change in cell morphology to EC50 for Enterovirus 71; format: toxicity; settings: read-out: Ratio CC50/EC50
In short: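 SI is CC50/EC50. CC50 is from microscopically detected morphology change in uninfected RD cells and EC50 from the EV71 CPE-reduction assay in RD cells.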

[13] = test system: Poliovirus 1; assay: Antiviral activity against Poliovirus 1 after 2 to 3 days by cell based MTS assay; format: functional; settings: Enterovirus C
In short: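 Vero cells seeded at 20 000/well in MEM with 2% FCS. Three 8-step 1:5 dilution series from 100 μM, then virus, then cells; 2–3 days until maximal CPE. Read-out: 5% MTS for 1.5 h at 37°C, absorbance at 498 nm, expressed as % of untreated controls. EC50 taken as the median of 3 dose-response curves.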

[14] = test system: rhinovirus A2; assay: Antiviral activity against Rhinovirus 2 after 2 to 3 days by cell based MTS assay; format: functional; settings: Rhinovirus A; read-out: EC50
[15] = test system: Coxsackievirus B3; assay: Antiviral activity against Coxsackievirus B3 after 2 to 3 days by cell based MTS assay; format: functional; settings: Enterovirus B
[16] = test system: rhinovirus B14; assay: Antiviral activity against Rhinovirus 14 after 2 to 3 days by cell based MTS assay; format: functional
[17] = Enterovirus A, RD, read-out: EC50

Cystic fibrosis transmembrane conductance regulator (Homo sapiens), P13569 [F508del], sequence (P13569 as listed by the source): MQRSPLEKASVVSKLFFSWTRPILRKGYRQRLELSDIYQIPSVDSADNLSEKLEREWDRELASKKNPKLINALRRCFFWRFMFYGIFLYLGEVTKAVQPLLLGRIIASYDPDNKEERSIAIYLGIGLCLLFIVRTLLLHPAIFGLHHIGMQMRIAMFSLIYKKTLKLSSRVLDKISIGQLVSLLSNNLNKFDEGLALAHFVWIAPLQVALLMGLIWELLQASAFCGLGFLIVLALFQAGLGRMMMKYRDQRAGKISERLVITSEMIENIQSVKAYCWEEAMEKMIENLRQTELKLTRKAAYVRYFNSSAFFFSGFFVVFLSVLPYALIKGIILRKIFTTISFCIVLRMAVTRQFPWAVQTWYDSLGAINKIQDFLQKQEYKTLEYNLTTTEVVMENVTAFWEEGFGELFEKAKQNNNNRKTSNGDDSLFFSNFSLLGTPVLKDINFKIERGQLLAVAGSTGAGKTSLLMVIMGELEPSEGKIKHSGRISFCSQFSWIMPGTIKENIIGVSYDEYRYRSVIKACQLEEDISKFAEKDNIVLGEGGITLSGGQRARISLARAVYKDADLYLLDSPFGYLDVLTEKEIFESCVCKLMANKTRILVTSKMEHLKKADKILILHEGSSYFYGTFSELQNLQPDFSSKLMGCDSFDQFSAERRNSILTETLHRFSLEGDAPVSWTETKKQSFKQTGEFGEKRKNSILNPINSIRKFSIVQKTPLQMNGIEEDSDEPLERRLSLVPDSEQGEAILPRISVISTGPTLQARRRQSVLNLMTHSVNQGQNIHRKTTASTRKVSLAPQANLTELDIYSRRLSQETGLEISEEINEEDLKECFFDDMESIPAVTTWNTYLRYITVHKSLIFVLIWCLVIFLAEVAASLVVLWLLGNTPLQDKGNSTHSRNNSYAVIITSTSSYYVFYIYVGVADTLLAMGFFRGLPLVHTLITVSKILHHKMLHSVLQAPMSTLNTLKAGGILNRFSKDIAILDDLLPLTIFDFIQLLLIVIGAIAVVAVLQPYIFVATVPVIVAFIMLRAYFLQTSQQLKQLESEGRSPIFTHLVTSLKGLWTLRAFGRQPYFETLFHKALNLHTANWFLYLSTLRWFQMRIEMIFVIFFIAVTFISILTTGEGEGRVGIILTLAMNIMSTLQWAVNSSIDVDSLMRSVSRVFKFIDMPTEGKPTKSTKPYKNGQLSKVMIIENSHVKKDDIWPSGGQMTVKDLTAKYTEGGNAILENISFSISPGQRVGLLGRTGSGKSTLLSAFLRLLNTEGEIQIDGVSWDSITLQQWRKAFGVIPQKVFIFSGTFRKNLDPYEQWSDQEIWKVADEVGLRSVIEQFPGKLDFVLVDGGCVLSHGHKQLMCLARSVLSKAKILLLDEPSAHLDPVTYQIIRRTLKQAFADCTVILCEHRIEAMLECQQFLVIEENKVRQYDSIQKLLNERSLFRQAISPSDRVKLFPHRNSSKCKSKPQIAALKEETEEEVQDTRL

SMILES | EC50 [1] | IC50 ([2]; read-out: IC50) [µM] | EC50 [1, 17] [µM] | CC50 [3] [µM] | CC50 [4] [µM] | selectivity ratio [5] | Activity [6] [%] | Activity [7] | Activity [8] [%] | other results
CC(=O)Nc1nc(C)c(-c2csc(Nc3cccc(O)c3)n2)s1 | Not Active | 2.63 | – | – | – | – | – | – | – | –
CCC(=O)Nc1nc(C)c(-c2csc(Nc3ccc(N(C)C)cc3)n2)s1 | – | 50 | 8.58 | 51.6 | 142 | 6 | – | – | – | –
CC(=O)Nc1nc(C)c(-c2csc(Nc3ccc(C(C)=O)cc3)n2)s1 | – | 3.71 | 0.68 | 5.59 | – | 8.2 | 73 | inactive | 100 | –
CCC(=O)Nc1nc(C)c(-c2csc(Nc3cccc(C(C)=O)c3)n2)s1 | – | 0.27 | 0.38 | 10.1 | 6.37 | 26.6 | 72 | inactive | 40 | EC50 [9]: Not Active; EC50 [10]: 0.97 µM; Activity [11]: Active; selectivity ratio [12]: 23.6; EC50 [13]: < 1.52 µM; EC50 [14]: > 259 µM; EC50 [15]: 2.16 µM; EC50 [16]: Not Active
CC(=O)c1cccc(Nc2nc(-c3sc(NC(=O)NCc4ccc(Cl)cc4)nc3C)cs2)c1 | – | 3.95 | 4.77 | 20.9 | – | 4.4 | – | – | – | –
CC(=O)c1cccc(Nc2nc(-c3sc(NC(=O)Nc4ccccc4)nc3C)cs2)c1 | Not Active | 7.69 | – | – | – | – | – | – | – | –
CC(=O)c1cccc(Nc2nc(-c3sc(NC(=S)Nc4ccccc4)nc3C)cs2)c1 | Not Active | > 50 | – | – | – | – | – | – | – | –
CC(=O)Nc1nc(C)c(-c2csc(Nc3ccccc3)n2)s1 | – | 2.48 | 1.93 | 18.6 | – | 9.64 | 58 | inactive | 81 | –
CC(=O)Nc1nc(C)c(-c2c[nH]c(Nc3cccc(C(C)=O)c3)n2)s1 | – | > 50 | > 90.2 | 85.7 | 64.2 | – | – | – | – | –
CC(=O)c1cccc(Nc2nc(-c3sc(NC(=O)C(C)(C)C)nc3C)cs2)c1 | – | 0.32 | 0.27 | 7.94 | 8.83 | 29.4 | 71 | inactive | 93 | EC50 ([9]; Enterovirus D, read-out: EC50): 1.38 µM; EC50 [10]: 0.72 µM; selectivity ratio [12]: 32.7; EC50 [13]: < 1.41 µM; EC50 [14]: 2.01 µM; EC50 ([16]; Rhinovirus B, read-out: EC50): 4.85 µM
CC(=O)Nc1cccc(NC(=S)Nc2cccc(C(C)=O)c2)c1 | Not Active | – | – | – | – | – | – | – | – | IC50 [2]: Not Active
CC(=O)c1cccc(Nc2nc(-c3sc(NC(=O)C(F)(F)F)nc3C)cs2)c1 | – | 21.9 | 2 | 25.8 | 30.1 | 12.9 | 73 | inactive | 85 | EC50 [10]: 3.51 µM; selectivity ratio [12]: 15; EC50 [13]: 2.86 µM; EC50 [14]: 10.6 µM; EC50 [15]: 3.87 µM; EC50 ([16]; Rhinovirus B, read-out: EC50): 10.6 µM

Source: ChEMBL document CHEMBL3997800, “Discovery of Multitarget Agents Active as Broad-Spectrum Antivirals and Correctors of Cystic Fibrosis Transmembrane Conductance Regulator for Associated Pulmonary Diseases” (J Med Chem, 2017)
